The series in a line: Toxicity liver stage against HepG2, at 10uM. It counts as cell-based. Also noted: test concentration 10 uM, cell line HepG2-A16-CD81EGFP. As to conditions: human, HepG2-A16-CD81EGFP cells; read-out: INHIBITION
In short, it runs like this: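 Uninfected HepG2-A16-CD81EGFP cells, 3 × 10^3 per well, 1536-well, plated on prespotted compound at 10 μM final, parasite-free screening media added to match infected plates; puromycin 10 μM positive, DMSO 0.5% negative; run in parallel with 48 h PbLuc assay at 37 °C, 5% CO2; viability by CellTiter-Glo luminescence, normalized to controls.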

Each structure is given as a SMILES string.

Take `Cn1cc(C(=O)N2CCN(Cc3cscn3)CC2)ccc1=O`: the cytotoxicity at 10 µM was -4.79%. Then `O=C(CN1CCCC1Cn1cncn1)Nc1nccs1` (stereo unspecified), with 4.1%. Then `Cc1noc(C[C@@H]2COC[C@H]3CN(S(C)(=O)=O)C[C@@H]23)n1`, with 12.2%. Turning to `O=C(O)c1ncccc1OCC(F)(F)F`, the cytotoxicity at 10 µM was -8.76%. Next, `COc1ccc(CNC(Cc2cccs2)c2nc(C)c(C)s2)cc1OC` (stereo unspecified): -3.32%; `COCCCn1nnc(C2(NC(=O)c3ccccc3)CCCC2)n1`: 9.24%; `O=C(CC1CC1)N1Cc2nccn2CC(CN2CCCC2)C1` (stereo unspecified): -67.7%. Next, `Cc1cc(C)n(CC2CN(c3cnc4ccccc4n3)CCO2)n1` (stereo unspecified): -2.42%; `CN(C)S(=O)(=O)N1CCC(Oc2ccc(C#N)cn2)CC1`: 4.16%.

For the compound `CC(c1cccc(-c2ncc(C#N)c(N)n2)c1)N(C)C` (stereo unspecified), the cytotoxicity at 10 µM was -7.3%. Next, `Cc1cn2c(n1)CCC(NC(=O)c1cnc(C)nc1C(C)C)C2` (stereo unspecified): -0.144%; `COc1ccccc1CC(=O)N1CCCC(n2nc(C)nc2C)C1` (stereo unspecified): -4.47%.

For `CC(C)NC(=O)N1CCCC2(CCCCN2)C1` (stereo unspecified), the cytotoxicity at 10 µM turned out to be 11.4%. With `CN(Cc1ncnn1C)C(=O)Nc1ccc(OC(F)F)cc1`, the cytotoxicity at 10 µM is -0.778%. Next, `CC(C)n1cnnc1CN(C)C(=O)C1CCCN(C2CCN(C)CC2)C1` (stereo unspecified): -1.26%; `Cc1ccc(F)c2c1CCCN2Cc1cc(=O)n(C)c(=O)n1C`: 13.6%.

Turning to `CCC(=O)N1CCCN(Cn2nc(C)c(Br)c2C)CC1`, the cytotoxicity at 10 µM was 6.1%. Next, `CCOC(=O)CCNC(=O)N1CCCC(CNC(=O)c2cccs2)C1` (stereo unspecified): 0.712%; `COCCC(=O)N1CCN(CC(C)C)c2nc(C)ccc2C1`: 11.3%. Regarding `CC(=O)N1CCN(C[C@H]2CC[C@@H](Cc3ccc4c(c3)OCO4)O2)CC1`, the cytotoxicity at 10 µM is -7.9%. Then `Cc1nc[nH]c1C(=O)N1CCC2(CN(C)C(=O)O2)C1` (stereo unspecified), with 2.99%; and `CC(C)Cn1nc2ccc(S(=O)(=O)N3CCC(C)CC3)cn2c1=O`, with 1.67%. Next, `Cc1nc(CN2CC[C@H]3[C@H]2CCN3c2ncccn2)cs1`: -0.603%; `CC(C(=O)N1CCN(C)CC1)n1cc(Br)cn1` (stereo unspecified): 3.6%; `CC(=O)N1[C@H](CN(C)C)C[C@@H]2CN(C(=O)c3cnc(C)cn3)CC[C@@H]21`: -2.89%. Then `Cc1cc(C2CCC2)nc(N(C)Cc2cnccn2)n1`, with -1.86%. `Cc1nc(C)n(CC2CCCN2Cc2nc3ccccc3o2)n1` (stereo unspecified): the cytotoxicity at 10 µM is -5.62%. Next, `Cc1n[nH]c(=O)c(C(=O)N2CCN(CCc3cccs3)CC2)c1C`: -6.22%. Next, `CNC(=O)C(C)(C)NC(=O)c1cc(COc2cccc(C(C)=O)c2)[nH]n1`: 3.69%. Next, `CC(C)C(=O)N1CCN(S(C)(=O)=O)CC2(CC(=O)N(C)C2)C1` (stereo unspecified): 8.91%; `CSc1nccc(N2CCC3(CCCN(CCc4ccccc4)C3)C2)n1` (stereo unspecified): 16.2%; `O=C1[C@@H]2CCN(Cc3ccoc3)C[C@@H]2OCCN1Cc1cccnc1`: -0.671%. As to `COc1ccc(CN(C)C(=O)NCc2c(C)cc(C)nc2OC)cc1`, the cytotoxicity at 10 µM was -7.11%. Next, `COc1ccccc1CNC(=O)CN(C)C(C)c1ccon1` (stereo unspecified): -4.29%. Next, `CN(CCOc1ccc(Br)cc1)Cc1cscn1`: 5.25%; `CN1CCN(C(=O)Cn2nc(C(F)(F)F)c(Br)c2C2CC2)CC1`: -8.5%; `Cc1[nH]ccc1C(=O)N1CCOCC12CCCC2`: 4.14%.

Regarding `CC(CN1CCOCC1)NCC1CCN(c2cnn(C)c(=O)c2)CC1` (stereo unspecified), the cytotoxicity at 10 µM was -9.93%.

For `COc1c(Br)c(CC2CC(CO)=NO2)c(OC)c2c1OCO2` (stereo unspecified), the cytotoxicity at 10 µM is 6.36%. On to `Cc1cc(C)c(CNC(=O)N2CCCN(C(=O)C(C)C)CC2)c(C)c1`, for which the cytotoxicity at 10 µM turned out to be 12.3%. Then `CC(C)N1CCC(CC(=O)NCC2OCCc3ccccc32)CC1` (stereo unspecified), with -4.65%; and `Cc1nn(C(C)(C)C)c(C)c1C(=O)NCC1(C(N)=O)CCOCC1`, with 3.28%. Next, `CC(CCN1CCn2nc(CNC(=O)N(C)C)cc2C1)c1ccccc1` (stereo unspecified): -11.8%.

`OC(COc1ccccc1)CN1CCN(c2nccs2)CC1` (stereo unspecified): the cytotoxicity at 10 µM was 13.1%. Then `COCc1ncc(CN2CCC3(CCC(=O)N(CC(C)O)C3)CC2)cn1` (stereo unspecified), with -123%.

For `Cc1ccc(N2C[C@H](C)[C@]3(CCN(c4cccnc4)C3=O)C2)nn1`, the cytotoxicity at 10 µM is -1.22%. Next, `COc1cc(C(=O)N(CCC#N)Cc2ccccn2)cc(OC)c1C`: -15.1%. Next, `Cc1ccc(S(=O)(=O)NCC(C)C#N)cc1Br` (stereo unspecified): 0.727%; `CN(Cc1nccn1C)C(=O)c1cccc(CCC(C)(C)O)c1`: 1.26%. Next, `CN1CCOC[C@H]1c1nc(C(C)(C)C)c[nH]1`: 5.08%.

Regarding `CN(Cc1ccccc1)CC1(O)CCCN(CC(C)(C)C)C1=O` (stereo unspecified), the cytotoxicity at 10 µM is -12.4%.

For `CS(=O)(=O)c1cn[nH]c1C1CCCCN1C(=O)Cc1cccnc1` (stereo unspecified), the cytotoxicity at 10 µM was -30.7%. For `CCC(O)CN1CCN(C(=O)Cc2ccc(OC)cc2OC)CC1` (stereo unspecified), the cytotoxicity at 10 µM is -23.8%.

Turning to `Cc1cc(NC(=O)CN2CCn3c(nnc3C(C)C)C2)on1`, the cytotoxicity at 10 µM was 5.05%.

Regarding `Cc1nc(C(=O)N2CCCC2c2cncc(CN3CCCC3)n2)co1` (stereo unspecified), the cytotoxicity at 10 µM came out at 8.99%. For the compound `COc1ccc(OC)c(C2CCN(Cc3nc(C)n4ccccc34)C2)c1` (stereo unspecified), the cytotoxicity at 10 µM was -8.66%. As to `COC(=O)c1ccc2ccn(CC3CCCN(C)C3)c(=O)c2c1` (stereo unspecified), the cytotoxicity at 10 µM is -16.1%. Then `O=C(CC[C@@H]1CCCN2CCCC[C@H]12)NCCc1cc(O)ncn1`, with -1.91%; and `O=C(CCn1nc(-c2cccs2)oc1=O)Nc1cccc(F)c1`, with -5.21%. Regarding `O=C(c1ccc(Cn2ccccc2=O)o1)N1CCC2(CC1)OCCO2`, the cytotoxicity at 10 µM is -12.8%. Next, `O=C(NCc1ccon1)Nc1cc(F)ccc1N1CCCCC1`: 12.7%; `Cc1nc2c(c(N[C@@H](CO)C(N)=O)n1)Cc1ccccc1OC2`: 2.8%; `Cn1cc(C(=O)OC2CN(c3nc4c(C(F)(F)F)cccc4s3)C2)nn1`: -11.8%. As to `CC(C)CN1CC(C(=O)NCCc2ccc(OC(F)F)cc2)CC1=O` (stereo unspecified), the cytotoxicity at 10 µM turned out to be 5.04%.

On to `O=C(c1ccco1)N1CC[C@H]2C[C@@H](c3nccs3)O[C@@H]2C1`, for which the cytotoxicity at 10 µM turned out to be 0.428%. Turning to `Cc1nccn1-c1cc(CNC(=O)C(C)(C)C)ccn1`, the cytotoxicity at 10 µM was -11.9%. As to `NS(=O)(=O)N1CCC(C(=O)Nc2cccc(OC(F)F)c2)CC1`, the cytotoxicity at 10 µM is -9.5%. Then `CC(c1nc(C2CC2)no1)N1CCN(c2ccc(C#N)cn2)CC1` (stereo unspecified), with 1.18%; and `CC1CCCCN1C(=O)c1ccc(=O)[nH]n1` (stereo unspecified), with 3.95%; and `Cc1cc(C2CCCN(S(=O)(=O)c3cn[nH]c3)C2)ccn1` (stereo unspecified), with -1.77%. Turning to `CCc1cc(CN(C)C(=O)c2cc(=O)[nH]c(=O)[nH]2)on1`, the cytotoxicity at 10 µM was found to be 8.71%. Then `CC(C)n1ccc(CN2CCOC(CNc3cccnn3)C2)n1` (stereo unspecified), with -16.6%; and `Cc1ncc(CNCC(C)O)c2cc(C(=O)c3ccc(Br)cc3)oc12` (stereo unspecified), with 1.39%; and `Cc1cc(C(=O)N[C@H]2CN(CCO)C[C@@H]2C2CC2)sc1C`, with 1.18%. Next, `CCc1c(C)n(CCOC)c2nc3ccccc3n2c1=O`: -0.277%; `O=C(c1cscn1)N1CCCC(n2cncn2)C1` (stereo unspecified): 0.301%. For the compound `CCc1nc(Cn2ccnc2-c2nccn2C)no1`, the cytotoxicity at 10 µM was -42%. Then `OCC1(O)CCN(c2ccnc3c(C(F)(F)F)cccc23)CC1`, with -14.8%; and `O=S(=O)(Cc1ccccc1)NCc1ccnc(O)c1`, with -1.2%. For `Cc1cc(NC(=O)C(C)Nc2cccc(COCc3ccco3)c2)on1` (stereo unspecified), the cytotoxicity at 10 µM was -2.41%. Turning to `Cc1c(C(C)NC(=O)Nc2ccccc2F)cnn1C` (stereo unspecified), the cytotoxicity at 10 µM is -45.2%. As for `C[C@@H]1C[C@H]2CN(C(=O)c3cccc4c3OCCO4)C[C@H]2O1`, the cytotoxicity at 10 µM was -0.726%. On to `O=C(CN1CCc2c(ncn2C2CC2)C1)NC1CC1`, for which the cytotoxicity at 10 µM worked out at 1.01%. On to `O=C(c1cccc(CO)n1)N1CCOC(c2ccc(Cl)c(Cl)c2)C1` (stereo unspecified), for which the cytotoxicity at 10 µM is -10.4%.

As to `c1csc(CN2CCc3ncnc(C4CCOC4)c3CC2)n1` (stereo unspecified), the cytotoxicity at 10 µM turned out to be 4.53%. Then `O=C(CNC(=O)c1c[nH]c2ccccc12)NCCCn1ccnc1`, with -11.1%; and `CN(Cc1ccc2c(c1)OCO2)Cc1nc(Cc2ccccc2)no1`, with -2.59%. `CC(NC(=O)NCCc1ccc(Cl)s1)c1ccccn1` (stereo unspecified): the cytotoxicity at 10 µM was -3.07%. Next, `CCOCC1CCN(C(=O)Nc2ccc(-c3csnn3)cc2)C1` (stereo unspecified): 13.7%; `CC(C)OCc1noc(C2CCOC2)n1` (stereo unspecified): 1.19%.

Consider `CC(C)(O)CCc1ccc(C(=O)N2CCN(CCS(C)(=O)=O)CC2)cc1`, for which the cytotoxicity at 10 µM was -0.686%.

Turning to `COc1ccc(CN2C[C@@H]3COC[C@@H](N4CCN(C)CC4)[C@@H]3C2)cc1`, the cytotoxicity at 10 µM was -103%. Next, `CC(C)(O)c1cc(CC2(NCc3ccco3)COC2)no1`: -1.7%; `COCC(=O)N1CCN(C)CC(Cc2cc(N(C)C)ncn2)C1` (stereo unspecified): -1.79%; `CC(C)(CO)NC(=O)C1CCC(=O)N(Cc2ccc(Cl)cc2)C1` (stereo unspecified): -6.14%.

Take `CCCN1C[C@@H]2CC[C@H]1CN(C(=O)c1ccc(N(C)CCO)cc1)C2`: the cytotoxicity at 10 µM is -6.47%.

For the origin of these results see ChEMBL document CHEMBL4513216, “Probing the Open Global Health Chemical Diversity Library for Multistage-Active Starting Points for Next-Generation Antimalarials” (ACS Infect Dis, 2020).
